For data set [1], the target named is Phosphodiesterase 1 (Homo sapiens, UniProt P54750+Q01064+Q14123). The data set is described as follows: Inhibitory activity against PDE1 by scintillation proximity assay. The data set is classed as protein assay. In short, it runs like this:
(§1)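 Phosphodiesterase inhibition run as a scintillation proximity assay, with enzyme at a concentration in the linear range. Final substrate was 1 µM, below one-third of the enzyme K_M, so that IC50 approximates Ki. Values are means of n experiments with standard deviation.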

The target in data set [2] is cGMP-dependent 3',5'-cyclic phosphodiesterase (Homo sapiens, UniProt O00408). The data set is described as follows: Inhibitory activity against PDE2 by scintillation proximity assay. In short, it runs like this:
as §1

Data set [3] has as its target Phosphodiesterase 3 (Homo sapiens, UniProt Q14432+Q13370). Briefly: Inhibitory activity against PDE3 by scintillation proximity assay. The data set is classed as protein assay. In outline:
as §1
In general terms: SPA uses beads or plates that emit light when radiolabelled molecules are held near them.

In data set [4] the target is 3',5'-cyclic-AMP phosphodiesterase 4A (Homo sapiens, UniProt P27815). Briefly: Inhibitory activity against PDE4A by scintillation proximity assay. In short, it runs like this: as §1
3',5'-cyclic-AMP phosphodiesterase 4A, sequence (P27815 whole entry): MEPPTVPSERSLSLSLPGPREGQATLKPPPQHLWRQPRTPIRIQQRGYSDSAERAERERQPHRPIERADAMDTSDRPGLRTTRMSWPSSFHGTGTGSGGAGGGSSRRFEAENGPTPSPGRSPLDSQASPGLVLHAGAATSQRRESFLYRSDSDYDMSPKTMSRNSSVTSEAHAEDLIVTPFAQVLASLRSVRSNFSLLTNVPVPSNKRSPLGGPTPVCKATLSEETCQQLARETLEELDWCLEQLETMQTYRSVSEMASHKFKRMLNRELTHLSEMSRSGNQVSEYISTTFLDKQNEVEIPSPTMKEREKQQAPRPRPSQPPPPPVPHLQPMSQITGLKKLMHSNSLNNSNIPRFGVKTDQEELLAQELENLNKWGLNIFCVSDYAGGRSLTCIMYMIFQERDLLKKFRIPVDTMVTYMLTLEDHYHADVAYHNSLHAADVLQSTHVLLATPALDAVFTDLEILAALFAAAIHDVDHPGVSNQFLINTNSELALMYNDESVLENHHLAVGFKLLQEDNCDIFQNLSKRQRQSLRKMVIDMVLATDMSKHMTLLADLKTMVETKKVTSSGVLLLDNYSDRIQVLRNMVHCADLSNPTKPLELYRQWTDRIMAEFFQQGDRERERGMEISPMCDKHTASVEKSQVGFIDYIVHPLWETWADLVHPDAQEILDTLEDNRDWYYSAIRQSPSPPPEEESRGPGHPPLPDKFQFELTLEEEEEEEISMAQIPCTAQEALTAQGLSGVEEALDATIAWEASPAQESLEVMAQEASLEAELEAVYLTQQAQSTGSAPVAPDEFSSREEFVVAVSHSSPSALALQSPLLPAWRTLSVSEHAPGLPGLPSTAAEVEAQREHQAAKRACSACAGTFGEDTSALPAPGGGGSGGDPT
Data set [5] has as its target 3',5'-cyclic-AMP phosphodiesterase 4B (Homo sapiens, UniProt Q07343). Briefly: Inhibitory activity against PDE4B by scintillation proximity assay. In short, it runs like this: as §1
The target in data set [6] is 3',5'-cyclic-AMP phosphodiesterase 4C (Homo sapiens, UniProt Q08493). Briefly: Inhibitory activity against PDE4C by scintillation proximity assay. In outline:
(§2)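 Scintillation proximity assay for phosphodiesterase inhibition. Enzyme is used at a concentration within the linear range, and its KM was measured. Final substrate concentration is 1 µM, below one-third of KM, so IC50 approximates Ki. Results are means of n experiments with standard deviation.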

Data set [7] concerns the target 3',5'-cyclic-AMP phosphodiesterase 4D (Homo sapiens, UniProt Q08499). The data set is described as follows: Inhibitory activity against PDE4D by scintillation proximity assay. In short, it runs like this:
as §2

Data set [8] deals with cGMP-specific 3',5'-cyclic phosphodiesterase (Homo sapiens, UniProt O76074). Briefly: Inhibitory activity against PDE5 by scintillation proximity assay. In outline:
as §2

In data set [9] the target is High affinity cAMP-specific and IBMX-insensitive 3',5'-cyclic phosphodiesterase 8A (Homo sapiens, UniProt O60658). Briefly: Inhibitory activity against PDE8A by scintillation proximity assay. In outline: as §2
The target of data set [10] is High affinity cAMP-specific and IBMX-insensitive 3',5'-cyclic phosphodiesterase 8B (Homo sapiens, UniProt O95263). Briefly: Inhibitory activity against PDE8B by scintillation proximity assay. In short, it runs like this:
as §2

Data set [11] deals with High affinity cGMP-specific 3',5'-cyclic phosphodiesterase 9A (Homo sapiens, UniProt O76083). The data set is described as follows: Inhibitory activity against PDE9 by scintillation proximity assay. In outline: as §2
High affinity cGMP-specific 3',5'-cyclic phosphodiesterase 9A, sequence (O76083 whole entry): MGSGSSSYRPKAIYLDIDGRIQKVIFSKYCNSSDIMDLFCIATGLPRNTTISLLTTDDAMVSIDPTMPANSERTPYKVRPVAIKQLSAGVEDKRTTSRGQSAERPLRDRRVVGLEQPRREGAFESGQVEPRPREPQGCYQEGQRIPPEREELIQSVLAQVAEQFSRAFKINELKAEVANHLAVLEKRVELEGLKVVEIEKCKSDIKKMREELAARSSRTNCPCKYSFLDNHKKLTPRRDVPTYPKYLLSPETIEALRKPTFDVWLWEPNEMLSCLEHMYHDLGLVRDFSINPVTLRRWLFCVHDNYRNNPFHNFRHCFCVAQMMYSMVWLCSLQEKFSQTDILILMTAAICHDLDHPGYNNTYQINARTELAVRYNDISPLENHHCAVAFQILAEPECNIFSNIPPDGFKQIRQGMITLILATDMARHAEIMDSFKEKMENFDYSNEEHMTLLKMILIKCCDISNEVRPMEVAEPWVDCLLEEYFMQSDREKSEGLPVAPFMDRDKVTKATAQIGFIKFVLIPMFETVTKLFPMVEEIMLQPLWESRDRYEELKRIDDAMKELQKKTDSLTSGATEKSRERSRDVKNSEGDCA
For data set [12], the target named is cAMP and cAMP-inhibited cGMP 3',5'-cyclic phosphodiesterase 10A (Homo sapiens, UniProt Q9Y233). Briefly: Inhibitory activity against PDE10 by scintillation proximity assay. In short, it runs like this: as §1
cAMP and cAMP-inhibited cGMP 3',5'-cyclic phosphodiesterase 10A, sequence (Q9Y233 whole entry): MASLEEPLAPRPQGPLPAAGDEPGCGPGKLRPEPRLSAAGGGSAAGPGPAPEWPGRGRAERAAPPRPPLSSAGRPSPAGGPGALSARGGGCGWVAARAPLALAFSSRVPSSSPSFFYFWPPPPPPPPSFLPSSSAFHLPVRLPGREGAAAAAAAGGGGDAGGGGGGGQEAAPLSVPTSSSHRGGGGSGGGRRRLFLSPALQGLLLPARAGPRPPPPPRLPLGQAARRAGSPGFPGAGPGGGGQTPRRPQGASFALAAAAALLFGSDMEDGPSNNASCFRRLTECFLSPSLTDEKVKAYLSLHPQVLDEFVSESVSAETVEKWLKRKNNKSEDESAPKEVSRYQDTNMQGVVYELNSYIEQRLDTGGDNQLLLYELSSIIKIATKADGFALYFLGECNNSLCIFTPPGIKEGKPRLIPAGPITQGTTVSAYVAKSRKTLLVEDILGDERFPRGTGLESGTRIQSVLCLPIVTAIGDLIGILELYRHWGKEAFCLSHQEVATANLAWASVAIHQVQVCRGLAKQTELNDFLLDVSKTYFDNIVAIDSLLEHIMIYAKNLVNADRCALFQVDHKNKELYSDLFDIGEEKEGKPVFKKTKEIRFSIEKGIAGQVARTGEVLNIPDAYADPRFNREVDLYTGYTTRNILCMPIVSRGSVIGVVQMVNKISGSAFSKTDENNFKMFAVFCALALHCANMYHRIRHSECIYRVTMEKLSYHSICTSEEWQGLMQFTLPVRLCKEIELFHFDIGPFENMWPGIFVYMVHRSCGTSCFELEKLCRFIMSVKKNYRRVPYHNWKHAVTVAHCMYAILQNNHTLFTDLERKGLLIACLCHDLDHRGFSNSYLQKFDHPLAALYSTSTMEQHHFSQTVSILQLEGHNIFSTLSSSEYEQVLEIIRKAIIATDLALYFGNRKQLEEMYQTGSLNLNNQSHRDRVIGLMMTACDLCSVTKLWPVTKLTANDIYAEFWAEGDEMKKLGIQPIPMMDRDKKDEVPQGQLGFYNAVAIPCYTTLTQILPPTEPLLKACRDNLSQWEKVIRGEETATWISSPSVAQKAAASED
Data set [13] in a line: Half life in rat liver microsome. To be noted: liver microsomes. The data set is classed as ADME. (In general: Liver microsomes are vesicles of endoplasmic reticulum, rich in cytochrome P450 enzymes.)
Data set [14] in a line: Apical Caco-2 cell membrane permeability. Type of data set: ADME, cell-based. To be noted: human. (Caco-2 cells form a polarised layer with tight junctions and transporters.)
Data set [15] can be described thus: Basolateral Caco-2 cell membrane permeability. To be noted: human. Type of data set: ADME, cell-based.
Data set [16] in a line: Turbidimetric solubility at pH 7. The data set is classed as ADME, organism-based, Homo sapiens.

Structures are written as SMILES.

3',5'-cyclic-AMP phosphodiesterase 4D, sequence (Q08499 whole entry): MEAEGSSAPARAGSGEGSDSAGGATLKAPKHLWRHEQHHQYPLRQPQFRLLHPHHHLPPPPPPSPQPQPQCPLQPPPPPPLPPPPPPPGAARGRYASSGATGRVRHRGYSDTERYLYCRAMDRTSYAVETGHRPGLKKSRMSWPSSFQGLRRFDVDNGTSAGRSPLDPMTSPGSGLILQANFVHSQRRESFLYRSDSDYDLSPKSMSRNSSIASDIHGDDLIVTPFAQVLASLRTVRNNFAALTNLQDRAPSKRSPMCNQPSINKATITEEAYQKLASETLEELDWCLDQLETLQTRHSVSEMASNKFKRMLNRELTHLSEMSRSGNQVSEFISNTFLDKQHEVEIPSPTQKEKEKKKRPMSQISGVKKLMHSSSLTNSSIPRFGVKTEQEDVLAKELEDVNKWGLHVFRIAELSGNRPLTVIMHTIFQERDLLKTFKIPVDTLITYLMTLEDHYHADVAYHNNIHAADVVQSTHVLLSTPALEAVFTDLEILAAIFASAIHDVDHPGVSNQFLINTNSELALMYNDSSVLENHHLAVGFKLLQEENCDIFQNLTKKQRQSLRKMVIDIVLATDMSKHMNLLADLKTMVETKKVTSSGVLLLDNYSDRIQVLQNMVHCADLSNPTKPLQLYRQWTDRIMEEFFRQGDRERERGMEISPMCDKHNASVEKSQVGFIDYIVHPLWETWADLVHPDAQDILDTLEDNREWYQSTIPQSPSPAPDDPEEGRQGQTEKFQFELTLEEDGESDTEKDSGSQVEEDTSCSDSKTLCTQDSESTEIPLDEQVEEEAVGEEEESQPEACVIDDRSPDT
High affinity cAMP-specific and IBMX-insensitive 3',5'-cyclic phosphodiesterase 8B, sequence (O95263 whole entry): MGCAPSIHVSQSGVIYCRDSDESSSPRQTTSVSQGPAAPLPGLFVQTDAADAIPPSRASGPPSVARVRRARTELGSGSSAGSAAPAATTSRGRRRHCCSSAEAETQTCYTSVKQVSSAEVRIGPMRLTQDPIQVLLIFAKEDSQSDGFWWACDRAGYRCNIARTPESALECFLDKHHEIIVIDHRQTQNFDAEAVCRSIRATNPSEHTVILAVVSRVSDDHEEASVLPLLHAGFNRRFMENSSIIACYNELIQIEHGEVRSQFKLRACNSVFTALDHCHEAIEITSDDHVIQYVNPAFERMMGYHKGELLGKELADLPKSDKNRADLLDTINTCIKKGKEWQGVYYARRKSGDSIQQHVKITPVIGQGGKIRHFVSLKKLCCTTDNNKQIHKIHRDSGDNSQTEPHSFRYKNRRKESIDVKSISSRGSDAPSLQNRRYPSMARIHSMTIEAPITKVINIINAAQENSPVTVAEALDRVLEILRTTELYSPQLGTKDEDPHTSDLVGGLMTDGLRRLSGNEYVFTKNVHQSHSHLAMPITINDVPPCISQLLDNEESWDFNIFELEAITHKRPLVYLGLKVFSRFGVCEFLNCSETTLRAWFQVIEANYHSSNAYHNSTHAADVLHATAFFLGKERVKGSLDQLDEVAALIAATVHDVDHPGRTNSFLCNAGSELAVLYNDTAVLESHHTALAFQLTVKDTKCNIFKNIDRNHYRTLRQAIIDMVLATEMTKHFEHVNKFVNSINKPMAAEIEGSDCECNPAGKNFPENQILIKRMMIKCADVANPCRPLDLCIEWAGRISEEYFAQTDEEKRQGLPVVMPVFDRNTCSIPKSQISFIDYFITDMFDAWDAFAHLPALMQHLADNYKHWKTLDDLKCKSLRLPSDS
3',5'-cyclic-AMP phosphodiesterase 4B, sequence (Q07343 whole entry): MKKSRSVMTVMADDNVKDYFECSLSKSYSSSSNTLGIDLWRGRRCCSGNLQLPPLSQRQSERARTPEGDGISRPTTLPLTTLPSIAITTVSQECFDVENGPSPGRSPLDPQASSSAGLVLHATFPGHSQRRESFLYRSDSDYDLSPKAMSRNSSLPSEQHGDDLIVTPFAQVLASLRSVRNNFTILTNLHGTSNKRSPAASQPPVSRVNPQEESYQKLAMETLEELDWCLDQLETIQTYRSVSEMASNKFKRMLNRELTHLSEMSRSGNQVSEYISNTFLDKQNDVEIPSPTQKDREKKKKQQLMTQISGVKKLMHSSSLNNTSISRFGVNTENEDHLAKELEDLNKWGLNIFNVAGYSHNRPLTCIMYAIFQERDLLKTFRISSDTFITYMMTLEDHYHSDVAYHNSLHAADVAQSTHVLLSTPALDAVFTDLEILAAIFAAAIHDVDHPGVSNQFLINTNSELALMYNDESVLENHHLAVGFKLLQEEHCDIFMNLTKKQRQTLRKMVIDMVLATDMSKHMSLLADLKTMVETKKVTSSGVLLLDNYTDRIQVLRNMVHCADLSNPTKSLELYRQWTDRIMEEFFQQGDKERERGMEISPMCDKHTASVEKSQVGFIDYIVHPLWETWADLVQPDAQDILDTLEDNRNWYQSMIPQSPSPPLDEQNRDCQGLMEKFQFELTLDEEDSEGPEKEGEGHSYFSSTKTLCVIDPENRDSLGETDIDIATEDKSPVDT

Broadly, the IC50 is the point on the concentration scale where inhibition reaches its midpoint. Low values mean inhibition by little substance, high ones a need for much substance. One may read the half-life as how long it takes for the measured level to halve. Broadly, the Papp is the rate of passage across a membrane or cell layer, normalised by area and donor concentration. Read a low Papp as poor permeation. In general, kinetic solubility refers to solubility judged after dilution from a stock solution rather than from solid. Regarding `CCCCCC[C@H]([C@H](C)O)n1cnc2c(N)ncnc21` [(+)-EHNA], the IC50 in data set [1] was > 16 µM; in data set [2], 635 nM; in data set [3], > 16 µM; in [4] it was > 16 µM; in data set [5], > 16 µM; in data set [6] it was > 16 µM. The IC50 in [7], in [8], in data set [9], in [10], in data set [11] and in [12] was > 16 µM each time. This compound also had a half-life in data set [13] of 31 min. The Papp in [14] turned out to be 34 ×10⁻⁶ cm/s; in data set [15] it was 18 ×10⁻⁶ cm/s. For the same compound, the kinetic solubility in [16] is > 65 µg/mL.

Source of the values: ChEMBL document CHEMBL1147762, “A new chemical tool for exploring the physiological function of the PDE2 isozyme” (Bioorg Med Chem Lett, 2006).
